Test results as given in ChEMBL document CHEMBL5678798 (Clin Cancer Res, 2009).
pIC50: −log10 of the molar value.

Legend:
HT-29 = test: Antiproliferative activity against human HT-29 cells assessed as reduction in cell viability after 72 hrs by CellTiter-Glo assay; format: functional, cell-based; settings: HT-29, 72 h
Method in brief: (§1)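 Cells seeded in 96-well plates, left overnight at 37°C, then exposed to a range of test concentrations for 72 h. Viability read by CellTiter-Glo luminescence; IC50 from four-parameter curve fit. Lines kept at 37°C, 5% CO2, in recommended growth medium.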

[1] = Cytotoxicity against HUVEC cells assessed as reduction in cell viability after 72 hrs by CellTiter-Glo assay; format: toxicity, cell-based; settings: human; method in brief: as §1
COLO 205 = test: Induction of cell cycle arrest in human COLO 205 cells assessed as cells accumulation at G1 phase at 1 umol/L incubated for 48 hrs by propidium iodide staining based flow cytometric analysis (reference value: 65%); format: functional; settings: dose 1 µmol/L, at 1 µM
Method in brief: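 COLO 205, MCF-7 or NCI-H929 cells seeded in 96-well plates overnight at 37°C, then exposed to DMSO or increasing compound concentrations for 24 or 48 h. Fixed and stained with propidium iodide (Vindelov method), then analysed by flow cytometry for sub-G1, G1, S and G2-M fractions. Experiment repeated twice.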

[2] = Antitumor activity against mouse NIH-3T3/LISN cells implanted in nu/nu CD-1 mouse assessed as reduction in tumor growth at 30 mg/kg, po administered twice daily for 21 days relative to control; format: functional; settings: 504 h, time 21 day, read-out: TGI
Method in brief: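 Exponentially growing cells implanted s.c. in the right flank of 8–10-wk-old female athymic nu/nu CD-1 mice. At 150–200 mm3, block-randomized by tumor size into groups of eight. Oral dosing once or twice daily for 21 d; vehicle 20% sulfobutylether-β-cyclodextrin, pH 3.5. Calipers twice weekly; volume = length×width²/2. Growth inhibition = 100×[1 − treated growth/vehicle growth].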

[3] = target: Tyrosine-protein kinase ITK/TSK (Homo sapiens, UniProt Q08881); test: Inhibition of ITK (unknown origin)
[4] = target: Tyrosine-protein kinase JAK2 (Homo sapiens, UniProt O60674); test: Inhibition of JAK2 (unknown origin)
Chain of Tyrosine-protein kinase JAK2 (O60674 whole entry): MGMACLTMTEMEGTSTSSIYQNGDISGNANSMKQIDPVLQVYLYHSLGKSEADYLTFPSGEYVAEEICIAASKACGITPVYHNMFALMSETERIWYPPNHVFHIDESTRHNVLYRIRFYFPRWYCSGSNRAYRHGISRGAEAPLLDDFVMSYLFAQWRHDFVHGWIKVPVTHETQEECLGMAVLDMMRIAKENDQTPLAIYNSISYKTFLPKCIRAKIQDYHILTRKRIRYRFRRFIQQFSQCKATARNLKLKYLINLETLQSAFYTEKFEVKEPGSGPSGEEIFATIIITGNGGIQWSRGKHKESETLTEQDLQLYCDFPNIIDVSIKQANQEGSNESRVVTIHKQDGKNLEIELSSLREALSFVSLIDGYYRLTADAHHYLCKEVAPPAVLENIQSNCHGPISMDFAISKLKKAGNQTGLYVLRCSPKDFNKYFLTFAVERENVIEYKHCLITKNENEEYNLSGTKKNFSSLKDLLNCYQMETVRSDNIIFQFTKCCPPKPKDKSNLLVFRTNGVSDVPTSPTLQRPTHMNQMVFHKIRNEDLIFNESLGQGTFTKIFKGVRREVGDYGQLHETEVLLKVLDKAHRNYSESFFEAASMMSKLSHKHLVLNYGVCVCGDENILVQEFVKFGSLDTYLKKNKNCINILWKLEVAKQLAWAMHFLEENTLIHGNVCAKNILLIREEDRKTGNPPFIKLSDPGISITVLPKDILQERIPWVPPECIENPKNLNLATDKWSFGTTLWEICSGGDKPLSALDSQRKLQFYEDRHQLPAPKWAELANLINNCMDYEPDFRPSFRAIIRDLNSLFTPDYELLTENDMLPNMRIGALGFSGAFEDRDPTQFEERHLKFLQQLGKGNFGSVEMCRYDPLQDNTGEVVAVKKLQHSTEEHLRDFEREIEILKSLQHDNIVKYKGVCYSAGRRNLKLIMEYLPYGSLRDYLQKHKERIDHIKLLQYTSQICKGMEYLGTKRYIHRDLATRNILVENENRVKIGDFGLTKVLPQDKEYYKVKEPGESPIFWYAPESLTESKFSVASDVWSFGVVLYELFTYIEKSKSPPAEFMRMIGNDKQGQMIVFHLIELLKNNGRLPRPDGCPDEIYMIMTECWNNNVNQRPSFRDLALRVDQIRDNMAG

[5] = target: MAP kinase-activated protein kinase 2 (Homo sapiens, UniProt P49137); test: Inhibition of MAPKAPK2 (unknown origin)
Chain of MAP kinase-activated protein kinase 2 (P49137 whole entry): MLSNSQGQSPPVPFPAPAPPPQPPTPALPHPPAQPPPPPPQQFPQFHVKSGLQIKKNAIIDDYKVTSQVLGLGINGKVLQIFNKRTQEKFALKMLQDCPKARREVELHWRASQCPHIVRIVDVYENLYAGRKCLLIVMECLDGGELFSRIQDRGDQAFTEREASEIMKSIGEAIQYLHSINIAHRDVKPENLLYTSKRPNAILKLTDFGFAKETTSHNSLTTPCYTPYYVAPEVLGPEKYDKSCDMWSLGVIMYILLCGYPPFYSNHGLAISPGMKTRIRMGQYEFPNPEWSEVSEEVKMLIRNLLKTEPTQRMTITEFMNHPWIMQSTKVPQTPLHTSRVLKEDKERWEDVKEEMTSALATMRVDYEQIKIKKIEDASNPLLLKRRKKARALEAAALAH

[6] = target: Mitogen-activated protein kinase 14 (Homo sapiens, UniProt Q16539); test: Inhibition of P38alpha (unknown origin)
[7] = target: Cyclin-dependent kinase 16 (Homo sapiens, UniProt Q00536); test: Inhibition of PCTAIRE1 (unknown origin)
Chain of Cyclin-dependent kinase 16 (Q00536 whole entry): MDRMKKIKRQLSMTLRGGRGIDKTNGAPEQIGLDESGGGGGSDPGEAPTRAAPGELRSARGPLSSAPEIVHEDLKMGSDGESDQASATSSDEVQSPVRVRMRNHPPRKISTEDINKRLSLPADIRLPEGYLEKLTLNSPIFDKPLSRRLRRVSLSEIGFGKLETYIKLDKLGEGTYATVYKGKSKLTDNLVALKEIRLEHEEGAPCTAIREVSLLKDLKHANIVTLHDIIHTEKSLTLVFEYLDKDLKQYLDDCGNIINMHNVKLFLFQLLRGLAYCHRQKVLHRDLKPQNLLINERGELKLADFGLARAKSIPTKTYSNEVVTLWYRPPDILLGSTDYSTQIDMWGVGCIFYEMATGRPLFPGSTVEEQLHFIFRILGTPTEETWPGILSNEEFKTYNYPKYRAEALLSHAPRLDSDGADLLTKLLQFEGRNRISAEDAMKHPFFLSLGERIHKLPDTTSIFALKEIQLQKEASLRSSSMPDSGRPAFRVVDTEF

[8] = target: Dual specificity protein kinase CLK2 (Homo sapiens) (UniProt P49760); test: Inhibition of N-terminal GST-tagged recombinant human CLK2 (138 to end residues) expressed in baculovirus infected Sf21 cells at 0.3 uM by filter binding assay relative to control
Chain of Dual specificity protein kinase CLK2 (Homo sapiens) (P49760 whole entry, looked up): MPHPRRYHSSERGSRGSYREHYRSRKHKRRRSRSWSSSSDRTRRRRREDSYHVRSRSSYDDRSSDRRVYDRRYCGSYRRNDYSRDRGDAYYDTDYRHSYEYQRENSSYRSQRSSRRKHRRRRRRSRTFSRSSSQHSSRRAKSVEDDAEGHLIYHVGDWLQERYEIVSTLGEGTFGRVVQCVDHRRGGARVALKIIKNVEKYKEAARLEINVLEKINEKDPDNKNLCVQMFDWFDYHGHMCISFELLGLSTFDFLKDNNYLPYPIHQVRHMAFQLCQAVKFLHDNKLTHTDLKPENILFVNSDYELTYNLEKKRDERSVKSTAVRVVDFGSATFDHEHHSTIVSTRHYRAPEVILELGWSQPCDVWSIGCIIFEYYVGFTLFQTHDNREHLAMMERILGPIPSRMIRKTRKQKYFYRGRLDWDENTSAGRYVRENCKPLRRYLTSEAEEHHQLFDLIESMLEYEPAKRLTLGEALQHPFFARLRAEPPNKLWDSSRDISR
Method in brief: (§2)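 Outsourced single-concentration screen in a commercial panel of 233 protein kinases, run as radiometric filter-binding activity assays. Test agent was tested at 0.3 or 3 µmol/L, as given in each line, from a 10 mmol/L DMSO stock. Activity is expressed as percent inhibition relative to control.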

[9] = target: Serine/threonine-protein kinase TBK1 (Homo sapiens) (UniProt Q9UHD2); test: Inhibition of N-terminal His6-tagged recombinant full-length human TBK1 expressed in baculovirus infected Sf21 cells at 0.3 uM by filter binding assay relative to control; method in brief: as §2
Chain of Serine/threonine-protein kinase TBK1 (Homo sapiens) (Q9UHD2 whole entry): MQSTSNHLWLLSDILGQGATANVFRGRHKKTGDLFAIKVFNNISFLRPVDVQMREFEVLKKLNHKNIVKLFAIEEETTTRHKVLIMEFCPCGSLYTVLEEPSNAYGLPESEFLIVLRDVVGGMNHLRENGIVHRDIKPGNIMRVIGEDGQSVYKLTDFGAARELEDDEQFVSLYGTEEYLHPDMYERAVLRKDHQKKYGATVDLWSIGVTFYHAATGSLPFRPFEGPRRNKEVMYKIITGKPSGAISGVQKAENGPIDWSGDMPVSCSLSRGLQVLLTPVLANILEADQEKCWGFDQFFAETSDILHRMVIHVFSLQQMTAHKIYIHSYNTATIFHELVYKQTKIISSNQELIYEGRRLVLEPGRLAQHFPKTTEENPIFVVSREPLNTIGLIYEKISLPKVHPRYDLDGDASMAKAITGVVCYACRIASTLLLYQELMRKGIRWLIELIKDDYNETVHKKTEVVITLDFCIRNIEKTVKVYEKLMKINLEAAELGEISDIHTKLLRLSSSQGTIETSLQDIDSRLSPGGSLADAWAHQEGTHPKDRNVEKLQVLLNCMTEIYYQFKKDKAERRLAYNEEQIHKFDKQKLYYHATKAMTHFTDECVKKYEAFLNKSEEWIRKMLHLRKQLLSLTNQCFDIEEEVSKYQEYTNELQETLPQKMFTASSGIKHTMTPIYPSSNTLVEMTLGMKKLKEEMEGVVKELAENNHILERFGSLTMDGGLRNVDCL

[10] = target: Testis-specific serine/threonine-protein kinase 2 (Homo sapiens) (UniProt Q96PF2); test: Inhibition of N-terminal His6-tagged recombinant full length human TSSK2 expressed in baculovirus infected Sf21 cells at 0.3 uM by filter binding assay relative to control; method in brief: as §2
Chain of Testis-specific serine/threonine-protein kinase 2 (Homo sapiens) (Q96PF2 whole entry): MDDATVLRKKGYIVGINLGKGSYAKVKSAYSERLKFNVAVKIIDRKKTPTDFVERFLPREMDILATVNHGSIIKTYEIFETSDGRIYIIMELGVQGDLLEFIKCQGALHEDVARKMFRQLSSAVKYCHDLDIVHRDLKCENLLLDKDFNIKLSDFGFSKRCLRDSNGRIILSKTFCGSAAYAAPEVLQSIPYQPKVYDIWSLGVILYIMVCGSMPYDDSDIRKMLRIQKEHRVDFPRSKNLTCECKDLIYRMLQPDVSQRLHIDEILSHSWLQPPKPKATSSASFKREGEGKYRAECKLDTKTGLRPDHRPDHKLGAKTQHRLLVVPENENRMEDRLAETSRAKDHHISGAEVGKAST

[11] = target: Protein-tyrosine kinase 6 (Homo sapiens) (UniProt Q13882); test: Inhibition of N-terminal His6-tagged recombinant full-length human BRK expressed in baculovirus infected Sf21 cells at 3 uM by filter binding assay relative to control
[12] = target: Dual specificity tyrosine-phosphorylation-regulated kinase 2 (Homo sapiens) (UniProt Q92630); test: Inhibition of 6His-tagged recombinant full-length human DYRK2 expressed in baculovirus infected Sf21 cells at 3 uM by filter binding assay relative to control
Chain of Dual specificity tyrosine-phosphorylation-regulated kinase 2 (Homo sapiens) (Q92630 whole entry): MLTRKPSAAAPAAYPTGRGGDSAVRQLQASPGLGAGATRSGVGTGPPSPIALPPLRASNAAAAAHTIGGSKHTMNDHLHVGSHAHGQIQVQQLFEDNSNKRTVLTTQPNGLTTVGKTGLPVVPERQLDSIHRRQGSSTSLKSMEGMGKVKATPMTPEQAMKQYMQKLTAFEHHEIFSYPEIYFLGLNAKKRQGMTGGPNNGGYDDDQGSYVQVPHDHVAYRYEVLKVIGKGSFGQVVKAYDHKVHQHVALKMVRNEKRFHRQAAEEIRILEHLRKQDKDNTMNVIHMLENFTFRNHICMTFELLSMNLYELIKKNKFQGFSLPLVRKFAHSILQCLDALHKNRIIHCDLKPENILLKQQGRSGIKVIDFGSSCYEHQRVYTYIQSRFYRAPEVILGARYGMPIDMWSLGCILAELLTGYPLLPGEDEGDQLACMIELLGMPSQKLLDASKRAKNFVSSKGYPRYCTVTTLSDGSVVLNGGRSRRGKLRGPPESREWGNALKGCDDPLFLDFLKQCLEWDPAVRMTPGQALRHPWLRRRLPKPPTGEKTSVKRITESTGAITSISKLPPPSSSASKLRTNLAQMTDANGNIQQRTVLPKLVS
Method in brief: (§3)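 KinaseProfiler panel of 233 kinases: radiometric filter-binding activity assays with compound at 0.3 or 3 µmol/L. Read-out is percent inhibition.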

Homo sapiens = organism: Homo sapiens; test: Inhibition of N-terminal GST-tagged recombinant human MAPK1 expressed in Escherichia coli at 3 uM by filter binding assay relative to control; method in brief: as §2
[13] = target: Protein-tyrosine kinase 2-beta (Homo sapiens) (UniProt Q14289); test: Inhibition of N-Terminal His6-tagged recombinant full-length human Pyk2 expressed in baculovirus infected Sf21 cells at 3 uM by filter binding assay relative to control; method in brief: as §3
[14] = target: Serine/threonine-protein kinase PLK2 (Homo sapiens) (UniProt Q9NYY3); test: Inhibition of human Snk at 3 uM by filter binding assay relative to control
Chain of Serine/threonine-protein kinase PLK2 (Homo sapiens) (Q9NYY3 whole entry, looked up): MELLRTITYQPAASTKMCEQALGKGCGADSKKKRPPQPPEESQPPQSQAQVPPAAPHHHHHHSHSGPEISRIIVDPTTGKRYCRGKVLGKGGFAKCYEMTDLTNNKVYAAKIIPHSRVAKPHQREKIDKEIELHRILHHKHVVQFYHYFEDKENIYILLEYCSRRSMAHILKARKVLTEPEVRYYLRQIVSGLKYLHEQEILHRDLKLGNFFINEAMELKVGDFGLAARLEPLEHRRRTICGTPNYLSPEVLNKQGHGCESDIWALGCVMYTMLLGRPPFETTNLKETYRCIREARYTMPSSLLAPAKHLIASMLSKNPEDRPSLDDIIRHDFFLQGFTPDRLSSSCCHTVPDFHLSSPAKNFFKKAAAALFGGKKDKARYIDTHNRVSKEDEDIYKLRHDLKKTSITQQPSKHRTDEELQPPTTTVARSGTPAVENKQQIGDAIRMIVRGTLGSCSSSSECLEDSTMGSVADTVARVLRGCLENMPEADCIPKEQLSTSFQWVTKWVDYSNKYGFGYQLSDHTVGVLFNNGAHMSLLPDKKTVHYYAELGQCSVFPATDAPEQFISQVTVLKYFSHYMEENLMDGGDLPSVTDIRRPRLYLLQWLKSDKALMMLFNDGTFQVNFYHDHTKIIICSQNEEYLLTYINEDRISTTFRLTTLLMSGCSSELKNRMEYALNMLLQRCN

[15] = target: Serine/threonine-protein kinase D2 (PRKD2) (Homo sapiens) (UniProt Q9BZL6); test: Inhibition of N-terminal His6 tagged, recombinant full-length human PKD2 expressed in Sf21 cells at 0.3 uM by filter binding assay relative to control

CCc1cc(Nc2nccc(-c3c(-c4ccc(OC)c(C(=O)Nc5c(F)cccc5F)c4)nc4ccccn34)n2)c(OC)cc1N1CCC(N2CCN(S(C)(=O)=O)CC2)CC1
pIC50 (HT-29): 6.98 | IC50 at 72 h [1]: > 20 µM | Activity (COLO 205): 78% | inhibition in vivo at 30 mg/kg [2]: 98% | pIC50 [3]: < 4.60 | pIC50 [4]: < 4.80 | pIC50 [5]: < 4.60 | pIC50 [6]: 5.00 | pIC50 [7]: < 5.00 | inhibition [8]: 0% | inhibition [9]: 18% | inhibition [10]: 4% | inhibition [11]: 38% | inhibition [12]: -8% | inhibition (Homo sapiens): -10% | inhibition [13]: 24% | inhibition [14]: -8% | inhibition [15]: 4%
